Series [1] relates to Trypanosoma brucei brucei. The series is described as follows: Antitrypanosomal activity against Trypanosoma brucei brucei MIT measured after 6 hrs by Alamar blue cell viability assay. The format is functional, organism-based. Put shortly:
(§1)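 Bloodstream-form T. b. brucei MITat1.1 kept in log phase in antibiotic-free HMI-9 with 10% heat-inactivated FBS, 37 °C, 5% CO2. Seeded at 2 × 10⁵ cells/mL with 5 μM–100 pM compound or DMSO alone. Alamar Blue added at 6 h, total incubation 24 h. Absorbance read at 540 and 595 nm. Triplicate. EC50 by four-parameter variable-slope nonlinear regression.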

Series [2] relates to Trypanosoma brucei brucei. The series is described as follows: Antitrypanosomal activity against Trypanosoma brucei brucei assessed as reduction in survival. The format is functional, organism-based. In short, it runs like this: as §1
Series [3] has as its system HaCaT. The series is described as follows: Growth inhibition of human HaCaT cells assessed as LDH release at 100 uM incubated for 24 hrs by MTT assay. Type of series: toxicity, cell-based. In short, it runs like this: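 HaCaT keratinocytes in DMEM with 10% fetal calf serum, seeded at 1x10⁵ cells/mL and grown 24 h. After a PBS wash, cells were exposed 24 h to compound at final 100 μM (from 10 mM DMSO stock, diluted in medium). Medium was then assayed for LDH release at 490/680 nm. Normalised to untreated cells and to lysis buffer (maximum release) as % cytotoxicity. Triplicate wells, three independent experiments.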

Series [4] in a line: Growth inhibition of human HaCaT cells incubated for 24 hrs by MTT assay. Type of series: toxicity, cell-based. Put shortly:
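HaCaT cells (mycoplasma-tested) in DMEM with 10% fetal calf serum, seeded at 1x10⁵ cells/mL for 24 h, washed with PBS and then exposed to compound for 24 h. Controls were 0.1% v/v Triton X-100 and untreated cells. MTT (0.5 mg/mL) added for 3 h, formazan dissolved in DMSO and read at 590 nm. GI50 from log(inhibitor) vs normalised response. Triplicate wells, repeated on three separate days.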

Series [5] has as its system HaCaT. Put plainly: Growth inhibition of human HaCaT cells assessed as reduction in cell viability at above 10 uM incubated for 24 hrs by MTT assay.

Each structure is given as a SMILES string.

Here are results for 18 molecules from ChEMBL document CHEMBL5223070, “Synthesis and optimisation of P3 substituted vinyl sulfone-based inhibitors as anti-trypanosomal agents” (Bioorg Med Chem, 2020).

`O=C(N[C@@H](Cc1ccccc1)C(=O)N[C@H](/C=C/S(=O)(=O)c1ccccc1)CCCCNS(=O)(=O)c1cccc2ccccc12)OCc1ccccc1`: the EC50 in series [1] is 0.74 µM. In the case of `O=C(N[C@H](/C=C/S(=O)(=O)c1ccccc1)CCCCNS(=O)(=O)c1cccc2ccccc12)[C@H](Cc1ccccc1)NC(=O)N1CCOCC1`, the EC50 in series [1] amounted to 0.9 µM.

Turning to `O=C(N[C@H](/C=C/S(=O)(=O)c1ccccc1)CCCCNS(=O)(=O)c1cccc2ccccc12)[C@H](Cc1ccccc1)n1cc(-c2ccccc2)nn1`, in series [1], a half-maximal effect (EC50) was put at 1.12 µM. The same measure, in the same setting: then `Cc1ccc(S(=O)(=O)N[C@@H](Cc2ccccc2)C(=O)N[C@H](/C=C/S(=O)(=O)c2ccccc2)CCCCNS(=O)(=O)c2cccc3ccccc23)cc1`, with 0.99 µM.

In series [1], `CN1CCN(C(=O)N[C@@H](Cc2ccccc2)C(=O)N[C@H](/C=C/S(=O)(=O)c2ccccc2)CCCCNS(=O)(=O)c2cccc3ccccc23)CC1` returned an EC50 of 1.19 µM. Moreover, the IC50 in series [2] is 1.18 µM. In addition, the “growth inhibition (GI)” value in the series on HaCaT [3] is “Not Determined(Insoluble)”; with HaCaT [5], “Toxic”. Further, the GI50 at 24 h in series [4] came out at 28.7 µM. For the molecule `[N-]=[N+]=N[C@@H](Cc1ccccc1)C(=O)N[C@H](/C=C/S(=O)(=O)c1ccccc1)CCCCNS(=O)(=O)c1cccc2ccccc12`, the EC50 in series [1] is above 5 µM.

Regarding `N[C@@H](Cc1ccccc1)C(=O)N[C@H](/C=C/S(=O)(=O)c1ccccc1)CCCCNS(=O)(=O)c1cccc2ccccc12`, in series [1], the EC50 came out at 3.43 µM. The same measure, in the same setting: then `CC(C)(C)NC(=O)N[C@@H](Cc1ccccc1)C(=O)N[C@H](/C=C/S(=O)(=O)c1ccccc1)CCCCNS(=O)(=O)c1cccc2ccccc12`, with above 5 µM. Still for that read-out and setting: then `O=C(N[C@@H](Cc1ccccc1)C(=O)N[C@H](/C=C/S(=O)(=O)c1ccccc1)CCCCNS(=O)(=O)c1cccc2ccccc12)c1ccncc1`, with 0.71 µM; and `CCCCCCc1cn([C@@H](Cc2ccccc2)C(=O)N[C@H](/C=C/S(=O)(=O)c2ccccc2)CCCCNS(=O)(=O)c2cccc3ccccc23)nn1`, with 1.05 µM; and `CCCCNC(=O)N[C@@H](Cc1ccccc1)C(=O)N[C@H](/C=C/S(=O)(=O)c1ccccc1)CCCCNS(=O)(=O)c1cccc2ccccc12`, with 0.64 µM. Same read-out and setting: then `O=C1N[C@@H](CCCCNS(=O)(=O)c2cccc3ccccc23)[C@@H](CS(=O)(=O)c2ccccc2)N[C@H]1Cc1ccccc1`, with above 5 µM. For `COc1cc(Br)c(S(=O)(=O)NCCCC[C@@H](/C=C/S(=O)(=O)c2ccccc2)NC(=O)[C@H](Cc2ccccc2)NC(=S)Nc2ccc(C(F)(F)F)cc2)cc1OC`, the EC50 in series [1] is 0.39 µM. In addition, in series [2], the IC50 amounted to 0.41 µM. For the same molecule, the “growth inhibition (GI)” value in the series with HaCaT [3] is “Not Determined(Insoluble)”; with HaCaT [5], “Toxic”.

Molecule `O=C(N[C@@H](Cc1ccccc1)C(=O)N[C@H](/C=C/S(=O)(=O)c1ccccc1)CCCCNS(=O)(=O)c1cccc2ccccc12)c1ccc(C(F)(F)F)cc1` returned an EC50 in series [1] of 0.24 µM. In series [2], the IC50 amounted to 0.242 µM. Moreover, the “growth inhibition (GI)” value with HaCaT [3] is reported as “Not Determined(Insoluble)”; in the series with HaCaT [5] it was “Toxic”. For the molecule `O=C(Nc1ccccc1)N[C@@H](Cc1ccccc1)C(=O)N[C@H](/C=C/S(=O)(=O)c1ccccc1)CCCCNS(=O)(=O)c1cccc2ccccc12`, the EC50 in series [1] amounted to 0.15 µM. Also, in series [2], the IC50 is 0.144 µM. For the same molecule, the figures for the “growth inhibition (GI)” value with HaCaT [3] and in the series with HaCaT [5] were “Not Determined(Insoluble)” and “Toxic”, respectively. In turn, `O=C(Cc1ccc2c(c1)OCO2)N[C@@H](Cc1ccccc1)C(=O)N[C@H](/C=C/S(=O)(=O)c1ccccc1)CCCCNS(=O)(=O)c1cccc2ccccc12` returned an EC50 in series [1] of 0.8 µM. For `O=C(N[C@H](/C=C/S(=O)(=O)c1ccccc1)CCCCNS(=O)(=O)c1cccc2ccccc12)[C@H](Cc1ccccc1)NC(=S)Nc1ccccc1`, the EC50 in series [1] is 0.48 µM. Compared with the last molecule, the EC50 is about 1.7-fold lower. For `O=C(N[C@H](/C=C/S(=O)(=O)c1ccccc1)CCCCNS(=O)(=O)c1cccc2ccccc12)[C@H](Cc1ccccc1)NC(=S)Nc1ccc(C(F)(F)F)cc1`, the midpoint of the response in series [1], the EC50, lay at 0.22 µM. The IC50 in series [2] worked out at 0.22 µM. For the same molecule, the “growth inhibition (GI)” value in the series with HaCaT [3] is reported as “Not Determined(Insoluble)”; with HaCaT [5] it was “Toxic”.
